The target of assay [1] is Platelet-derived growth factor receptor alpha (Homo sapiens) (UniProt P16234). The assay can be described thus: Inhibition of PDGFRalpha phosphorylation in human EOL-1 cells after 90 mins by Western blot analysis. It is filed as cell-based. Conditions: EOL1. The essentials: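 EOL-1 cells (FIP1L1-PDGFRA, RPMI/10% FBS) treated 90 min with increasing compound doses. Lysed in lysis buffer with 1 mM NaVO4 and protease inhibitors, reduced, and run on Bis-Tris 4–12% gels. Western blot for phospho-PDGFRα and phospho-STAT5, with total PDGFRα and STAT5 as loading controls.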
(In general: A western blot detects proteins with antibodies after separation by electrophoresis.)

The next assay concerns MOLM-13. The assay can be described thus: Cytotoxicity against human MOLM13 cells after 24 hrs by plate reader analysis. The format is functional, cell-based. Conditions: MOLM-13, 24 h. The method in brief: (§1)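 Cells in RPMI 1640 with 10% FBS at 37 °C and 5% CO2 were seeded at 100,000 cells/ml. They were treated for 24 h at 8 concentrations (50–6400 nM), each in triplicate, with DMSO as negative control. Viable cells were measured by ATP-lite luminescence, and EC50 was taken from dose–response curves.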

Assay [2] concerns the target T1, Receptor-type tyrosine-protein kinase FLT3 (Mus musculus) (UniProt Q00342).
T1 sequence (whole entry): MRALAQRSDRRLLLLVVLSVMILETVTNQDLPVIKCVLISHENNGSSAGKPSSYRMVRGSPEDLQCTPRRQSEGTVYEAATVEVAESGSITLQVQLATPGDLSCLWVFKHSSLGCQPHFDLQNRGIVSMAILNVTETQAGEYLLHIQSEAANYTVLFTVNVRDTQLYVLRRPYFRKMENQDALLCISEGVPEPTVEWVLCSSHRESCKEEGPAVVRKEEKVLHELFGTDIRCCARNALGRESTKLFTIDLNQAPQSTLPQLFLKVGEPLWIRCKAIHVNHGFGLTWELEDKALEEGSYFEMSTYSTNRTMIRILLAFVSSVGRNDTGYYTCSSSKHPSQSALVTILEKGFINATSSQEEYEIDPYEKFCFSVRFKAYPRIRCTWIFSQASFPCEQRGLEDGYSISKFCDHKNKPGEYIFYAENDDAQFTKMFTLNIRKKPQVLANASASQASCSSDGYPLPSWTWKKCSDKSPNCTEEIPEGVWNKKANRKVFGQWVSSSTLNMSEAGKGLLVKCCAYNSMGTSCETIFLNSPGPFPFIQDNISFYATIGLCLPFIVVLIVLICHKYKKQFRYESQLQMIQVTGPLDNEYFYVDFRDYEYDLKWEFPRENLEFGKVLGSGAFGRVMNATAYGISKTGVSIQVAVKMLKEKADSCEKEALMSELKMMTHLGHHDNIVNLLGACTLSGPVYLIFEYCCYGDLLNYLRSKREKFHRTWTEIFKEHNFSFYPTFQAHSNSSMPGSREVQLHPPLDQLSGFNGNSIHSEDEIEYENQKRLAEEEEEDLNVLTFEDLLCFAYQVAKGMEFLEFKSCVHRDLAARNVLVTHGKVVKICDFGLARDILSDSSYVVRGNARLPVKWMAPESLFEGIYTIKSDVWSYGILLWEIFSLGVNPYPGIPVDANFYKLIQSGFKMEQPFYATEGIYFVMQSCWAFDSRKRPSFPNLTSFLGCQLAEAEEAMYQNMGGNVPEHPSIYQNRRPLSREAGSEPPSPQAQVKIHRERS
The assay can be described thus: Inhibition of FLT3 phosphorylation in mouse Ba/F3 cells transfected with FLT3-ITD at 50 nM after 90 mins by Western blot analysis. As to conditions: BaF3. The format is cell-based. The essentials: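 Ba/F3-FLT3-ITD cells were treated for 90 min with increasing doses. They were lysed in buffer with 1 mM NaVO4 and protease inhibitors, then reduced and run on Bis-Tris 4–12% gels for Western blot. Phospho-FLT3 and phospho-STAT5 were detected, with total FLT3 and STAT5 as loading controls.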

The subject of the next assay is EOL1. The assay can be described thus: Cytotoxicity against human EOL-1 cells after 24 hrs by plate reader analysis. It is filed as functional, cell-based. Conditions: EOL1, 24 h. The method in brief: as §1
Another assay relates to KG-1. As to the kind of experiment: Cytotoxicity against human KG1 cells after 24 hrs by plate reader analysis. The format is functional, cell-based. As to conditions: KG-1, 24 h. The method in brief:
as §1

Assay [3] addresses Proto-oncogene tyrosine-protein kinase Src (Homo sapiens) (UniProt P12931). As to the kind of experiment: Inhibition of SRC (unknown origin) transfected in mouse Ba/F3 cells up to 1 uM. It is filed as cell-based. As to conditions: BaF3. The method in brief: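 Ba/F3 cells transformed by ROS1 or SRC, dependent on that kinase. Parental Ba/F3 grown with mouse IL-3 served as control. Seeded at 100,000 cells/ml. Eight concentrations (50–6400 nM) run in triplicate with DMSO negative control for 24 h. Viable cells quantified by ATP-lite luminescence, mean ± SEM.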

The target of assay [4] is Ephrin type-A receptor 5 (Homo sapiens) (UniProt P54756). As to the kind of experiment: Inhibition of EPHA5 (unknown origin) transfected in mouse Ba/F3 cells up to 1 uM. It is filed as cell-based. Conditions: BaF3.
For assay [5], the target named is Proto-oncogene tyrosine-protein kinase ROS (Homo sapiens) (UniProt P08922). The assay can be described thus: Inhibition of ROS1 (unknown origin) transfected in mouse Ba/F3 cells up to 1 uM. The format is cell-based. As to conditions: BaF3.

Calls of active or inactive are those of the source. No cut-off for these calls is given here.

Chain of Ephrin type-A receptor 5 (Homo sapiens) (P54756 whole entry): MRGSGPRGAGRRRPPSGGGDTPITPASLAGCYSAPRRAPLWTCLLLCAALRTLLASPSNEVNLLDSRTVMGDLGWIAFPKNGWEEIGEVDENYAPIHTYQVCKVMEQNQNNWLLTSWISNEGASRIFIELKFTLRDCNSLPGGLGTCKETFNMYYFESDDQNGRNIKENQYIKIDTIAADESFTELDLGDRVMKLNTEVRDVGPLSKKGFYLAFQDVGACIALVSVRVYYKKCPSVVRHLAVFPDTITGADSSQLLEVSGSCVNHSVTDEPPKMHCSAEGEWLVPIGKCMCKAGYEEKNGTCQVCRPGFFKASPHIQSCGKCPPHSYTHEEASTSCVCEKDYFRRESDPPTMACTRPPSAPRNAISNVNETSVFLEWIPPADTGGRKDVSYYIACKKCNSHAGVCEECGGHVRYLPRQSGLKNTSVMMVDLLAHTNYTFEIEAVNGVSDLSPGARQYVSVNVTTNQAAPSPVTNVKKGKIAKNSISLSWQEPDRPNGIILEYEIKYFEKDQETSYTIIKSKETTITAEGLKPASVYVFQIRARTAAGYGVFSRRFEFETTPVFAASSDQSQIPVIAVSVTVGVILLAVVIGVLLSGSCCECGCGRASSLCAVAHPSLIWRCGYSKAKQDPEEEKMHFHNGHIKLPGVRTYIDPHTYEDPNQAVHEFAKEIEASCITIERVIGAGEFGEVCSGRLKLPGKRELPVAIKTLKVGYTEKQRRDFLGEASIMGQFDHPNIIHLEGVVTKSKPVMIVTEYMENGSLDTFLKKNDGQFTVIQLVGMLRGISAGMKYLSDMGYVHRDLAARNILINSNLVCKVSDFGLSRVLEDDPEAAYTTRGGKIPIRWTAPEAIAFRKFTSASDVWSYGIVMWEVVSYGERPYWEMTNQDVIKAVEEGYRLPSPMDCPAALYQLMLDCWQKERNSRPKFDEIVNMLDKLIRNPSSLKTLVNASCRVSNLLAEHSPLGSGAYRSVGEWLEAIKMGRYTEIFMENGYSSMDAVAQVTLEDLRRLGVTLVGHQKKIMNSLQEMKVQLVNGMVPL
Chain of Platelet-derived growth factor receptor alpha (Homo sapiens) (P16234 whole entry): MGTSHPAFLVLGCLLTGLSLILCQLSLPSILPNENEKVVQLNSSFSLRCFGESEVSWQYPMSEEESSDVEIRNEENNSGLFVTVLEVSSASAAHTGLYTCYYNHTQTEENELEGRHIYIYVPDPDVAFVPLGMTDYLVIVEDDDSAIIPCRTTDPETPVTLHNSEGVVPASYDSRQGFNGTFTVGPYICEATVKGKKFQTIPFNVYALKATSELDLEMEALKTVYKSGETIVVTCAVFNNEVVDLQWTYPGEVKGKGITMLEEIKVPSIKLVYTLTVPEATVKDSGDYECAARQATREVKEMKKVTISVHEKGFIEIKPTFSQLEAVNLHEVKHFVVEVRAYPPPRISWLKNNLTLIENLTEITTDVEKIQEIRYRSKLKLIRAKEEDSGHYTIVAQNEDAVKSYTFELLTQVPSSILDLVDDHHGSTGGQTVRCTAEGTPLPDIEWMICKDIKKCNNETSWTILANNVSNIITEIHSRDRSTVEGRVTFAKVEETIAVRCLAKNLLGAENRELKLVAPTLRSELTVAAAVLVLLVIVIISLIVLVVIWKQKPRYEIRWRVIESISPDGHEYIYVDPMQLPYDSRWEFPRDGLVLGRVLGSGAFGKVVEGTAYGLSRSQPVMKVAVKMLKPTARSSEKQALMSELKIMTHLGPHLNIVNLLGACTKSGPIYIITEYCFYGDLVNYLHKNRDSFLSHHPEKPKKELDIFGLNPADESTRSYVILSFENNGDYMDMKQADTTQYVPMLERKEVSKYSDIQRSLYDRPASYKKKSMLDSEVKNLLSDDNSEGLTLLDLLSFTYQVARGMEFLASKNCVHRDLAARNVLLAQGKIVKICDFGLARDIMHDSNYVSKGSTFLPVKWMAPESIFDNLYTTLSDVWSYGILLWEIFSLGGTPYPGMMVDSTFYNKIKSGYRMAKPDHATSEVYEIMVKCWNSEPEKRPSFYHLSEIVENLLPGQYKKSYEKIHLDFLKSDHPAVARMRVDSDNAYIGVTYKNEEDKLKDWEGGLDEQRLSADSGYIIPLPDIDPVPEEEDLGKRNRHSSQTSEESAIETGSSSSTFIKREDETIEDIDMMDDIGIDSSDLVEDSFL
Chain of Proto-oncogene tyrosine-protein kinase Src (Homo sapiens) (P12931 2-536 limits assumed): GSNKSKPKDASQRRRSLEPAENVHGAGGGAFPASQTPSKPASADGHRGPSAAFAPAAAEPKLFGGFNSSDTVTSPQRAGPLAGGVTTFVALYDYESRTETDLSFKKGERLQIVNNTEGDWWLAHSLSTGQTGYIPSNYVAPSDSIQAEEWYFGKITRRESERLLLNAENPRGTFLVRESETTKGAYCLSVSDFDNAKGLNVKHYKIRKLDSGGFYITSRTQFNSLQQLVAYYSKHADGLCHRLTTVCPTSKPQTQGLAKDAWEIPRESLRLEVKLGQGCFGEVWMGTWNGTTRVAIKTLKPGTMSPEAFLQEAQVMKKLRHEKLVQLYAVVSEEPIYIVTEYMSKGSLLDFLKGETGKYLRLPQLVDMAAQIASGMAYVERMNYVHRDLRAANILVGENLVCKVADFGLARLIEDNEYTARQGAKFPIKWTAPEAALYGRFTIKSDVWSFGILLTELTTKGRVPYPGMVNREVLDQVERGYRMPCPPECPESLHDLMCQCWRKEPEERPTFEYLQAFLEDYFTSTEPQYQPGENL
Chain of Proto-oncogene tyrosine-protein kinase ROS (Homo sapiens) (P08922 whole entry): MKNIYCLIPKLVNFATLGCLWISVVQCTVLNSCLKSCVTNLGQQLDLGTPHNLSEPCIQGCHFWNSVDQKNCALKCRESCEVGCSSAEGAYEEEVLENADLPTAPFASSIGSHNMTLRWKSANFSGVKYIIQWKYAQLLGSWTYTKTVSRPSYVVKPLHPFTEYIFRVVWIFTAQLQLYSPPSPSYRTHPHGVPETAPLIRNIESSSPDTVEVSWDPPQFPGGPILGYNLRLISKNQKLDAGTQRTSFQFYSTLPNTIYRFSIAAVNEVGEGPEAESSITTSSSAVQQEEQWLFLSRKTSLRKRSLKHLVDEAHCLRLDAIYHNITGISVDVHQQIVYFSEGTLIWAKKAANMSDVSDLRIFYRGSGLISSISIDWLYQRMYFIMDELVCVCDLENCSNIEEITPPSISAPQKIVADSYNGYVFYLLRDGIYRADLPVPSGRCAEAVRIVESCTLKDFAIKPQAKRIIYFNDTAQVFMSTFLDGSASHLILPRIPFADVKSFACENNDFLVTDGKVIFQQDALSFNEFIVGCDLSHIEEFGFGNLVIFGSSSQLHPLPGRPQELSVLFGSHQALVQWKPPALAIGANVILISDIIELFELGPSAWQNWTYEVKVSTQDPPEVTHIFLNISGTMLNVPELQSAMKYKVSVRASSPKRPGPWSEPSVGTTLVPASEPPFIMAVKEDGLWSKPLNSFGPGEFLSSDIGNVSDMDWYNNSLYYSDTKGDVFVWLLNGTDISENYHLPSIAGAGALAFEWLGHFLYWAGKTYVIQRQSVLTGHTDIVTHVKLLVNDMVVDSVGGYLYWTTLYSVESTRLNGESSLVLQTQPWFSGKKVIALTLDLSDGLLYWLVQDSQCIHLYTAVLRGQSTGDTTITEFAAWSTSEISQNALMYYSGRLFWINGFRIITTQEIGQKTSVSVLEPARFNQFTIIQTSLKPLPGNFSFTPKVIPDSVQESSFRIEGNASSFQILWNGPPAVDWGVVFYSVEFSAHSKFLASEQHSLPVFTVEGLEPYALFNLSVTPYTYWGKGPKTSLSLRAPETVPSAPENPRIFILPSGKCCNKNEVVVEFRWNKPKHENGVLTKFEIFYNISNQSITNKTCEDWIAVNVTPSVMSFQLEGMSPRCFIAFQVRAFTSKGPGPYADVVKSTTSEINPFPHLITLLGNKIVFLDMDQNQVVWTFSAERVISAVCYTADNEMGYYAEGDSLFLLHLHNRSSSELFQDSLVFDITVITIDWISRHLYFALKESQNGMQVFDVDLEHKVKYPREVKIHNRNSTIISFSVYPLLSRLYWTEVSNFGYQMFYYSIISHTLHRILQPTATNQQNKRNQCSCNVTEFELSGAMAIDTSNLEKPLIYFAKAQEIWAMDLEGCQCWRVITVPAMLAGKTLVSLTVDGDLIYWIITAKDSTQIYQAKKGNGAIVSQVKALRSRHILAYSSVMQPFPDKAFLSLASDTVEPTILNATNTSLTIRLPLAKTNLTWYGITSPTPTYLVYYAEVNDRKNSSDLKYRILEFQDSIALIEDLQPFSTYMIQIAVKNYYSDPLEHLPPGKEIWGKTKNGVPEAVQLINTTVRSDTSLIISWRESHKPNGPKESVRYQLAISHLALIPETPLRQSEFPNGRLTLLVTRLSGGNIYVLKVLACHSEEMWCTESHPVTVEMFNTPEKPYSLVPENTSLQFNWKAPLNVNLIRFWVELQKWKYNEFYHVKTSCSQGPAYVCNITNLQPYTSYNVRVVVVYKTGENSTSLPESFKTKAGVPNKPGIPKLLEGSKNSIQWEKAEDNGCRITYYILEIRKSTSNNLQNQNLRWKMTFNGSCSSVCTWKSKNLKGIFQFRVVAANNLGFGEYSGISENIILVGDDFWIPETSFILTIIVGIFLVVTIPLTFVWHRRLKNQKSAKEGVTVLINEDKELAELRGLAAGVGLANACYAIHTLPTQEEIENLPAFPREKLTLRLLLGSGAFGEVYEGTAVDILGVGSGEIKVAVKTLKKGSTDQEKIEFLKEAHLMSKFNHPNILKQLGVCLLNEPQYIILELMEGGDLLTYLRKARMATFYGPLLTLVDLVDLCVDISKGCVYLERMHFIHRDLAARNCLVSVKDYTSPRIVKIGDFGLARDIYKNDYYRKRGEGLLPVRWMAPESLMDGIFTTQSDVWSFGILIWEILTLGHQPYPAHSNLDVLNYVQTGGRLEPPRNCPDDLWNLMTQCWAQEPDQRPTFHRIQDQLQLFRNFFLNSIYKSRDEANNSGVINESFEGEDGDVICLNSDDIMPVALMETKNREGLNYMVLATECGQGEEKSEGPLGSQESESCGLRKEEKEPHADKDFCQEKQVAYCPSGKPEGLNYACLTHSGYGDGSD

As to `Cc1ccc(-c2cc(NC(=O)c3ccc(F)cc3)[nH]n2)cc1`, the inhibition result in assay [1] is “inactive”.

On to `COc1ccc(C(=O)Nc2cc(-c3ccccc3)[nH]n2)cc1`, for which the EC50 (commonly the concentration giving half of the maximal effect) in the assay on MOLM-13 turned out to be 0.292 µM; in the assay with EOL1, 0.07 µM; in the assay with KG-1, 15 µM. Besides, the inhibition result in assay [2] was “Active”.

As to `Fc1ccc(-c2n[nH]cc2-c2ccncc2)cc1Cl`, the inhibition entry in assay [3], in assay [4] and in assay [5] was “inactive” throughout.

The values above are taken from ChEMBL document CHEMBL2390926, “Identification of novel FLT3 kinase inhibitors” (Eur J Med Chem, 2013).
